Measurements published in ChEMBL document CHEMBL1800057, “Discovery of dual inducible/neuronal nitric oxide synthase (iNOS/nNOS) inhibitor development candidate 4-((2-cyclobutyl-1H-imidazo[4,5-b]pyrazin-1-yl)methyl)-7,8-difluoroquinolin-2(1H)-one (KD7332) part 2: identification of a novel, potent, and selective series of benzimidazole-quinolinone …” (J Med Chem, 2010).

How the values were obtained:
[1] = target: Nitric oxide synthase, inducible (Homo sapiens, UniProt P35228); test: Inhibition of human iNOS expressed in HEK293 cells assessed as inhibition of nitric oxide production after 18 hrs using 2,3-diaminonaphthalene by fluorescence assay; type: cell-based
In short: (§1)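 HEK293 cells grown to ~70% confluence in DMEM/10% FBS with pen/strep, transiently transfected with 10 μg human or murine iNOS plasmid plus Fugene 6 for 4 h at 37 °C, 10% CO2. Cells replated at 5e5 cells/mL and dosed with compound at once; 1400W (100 μM final) as positive control. After 18 h, DAN (10 μg/mL final) in HCl (0.1 N final) added for 20 min at room temperature. Fluorescence read after NaOH (0.12 N final).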

[2] = target: T1, Nitric oxide synthase, inducible (Mus musculus, UniProt P29477); test: Inhibition of mouse iNOS expressed in HEK293 cells assessed as inhibition of nitric oxide production after 18 hrs using 2,3-diaminonaphthalene by fluorescence assay; type: cell-based; in short: as §1
T1 sequence (P29477 whole entry): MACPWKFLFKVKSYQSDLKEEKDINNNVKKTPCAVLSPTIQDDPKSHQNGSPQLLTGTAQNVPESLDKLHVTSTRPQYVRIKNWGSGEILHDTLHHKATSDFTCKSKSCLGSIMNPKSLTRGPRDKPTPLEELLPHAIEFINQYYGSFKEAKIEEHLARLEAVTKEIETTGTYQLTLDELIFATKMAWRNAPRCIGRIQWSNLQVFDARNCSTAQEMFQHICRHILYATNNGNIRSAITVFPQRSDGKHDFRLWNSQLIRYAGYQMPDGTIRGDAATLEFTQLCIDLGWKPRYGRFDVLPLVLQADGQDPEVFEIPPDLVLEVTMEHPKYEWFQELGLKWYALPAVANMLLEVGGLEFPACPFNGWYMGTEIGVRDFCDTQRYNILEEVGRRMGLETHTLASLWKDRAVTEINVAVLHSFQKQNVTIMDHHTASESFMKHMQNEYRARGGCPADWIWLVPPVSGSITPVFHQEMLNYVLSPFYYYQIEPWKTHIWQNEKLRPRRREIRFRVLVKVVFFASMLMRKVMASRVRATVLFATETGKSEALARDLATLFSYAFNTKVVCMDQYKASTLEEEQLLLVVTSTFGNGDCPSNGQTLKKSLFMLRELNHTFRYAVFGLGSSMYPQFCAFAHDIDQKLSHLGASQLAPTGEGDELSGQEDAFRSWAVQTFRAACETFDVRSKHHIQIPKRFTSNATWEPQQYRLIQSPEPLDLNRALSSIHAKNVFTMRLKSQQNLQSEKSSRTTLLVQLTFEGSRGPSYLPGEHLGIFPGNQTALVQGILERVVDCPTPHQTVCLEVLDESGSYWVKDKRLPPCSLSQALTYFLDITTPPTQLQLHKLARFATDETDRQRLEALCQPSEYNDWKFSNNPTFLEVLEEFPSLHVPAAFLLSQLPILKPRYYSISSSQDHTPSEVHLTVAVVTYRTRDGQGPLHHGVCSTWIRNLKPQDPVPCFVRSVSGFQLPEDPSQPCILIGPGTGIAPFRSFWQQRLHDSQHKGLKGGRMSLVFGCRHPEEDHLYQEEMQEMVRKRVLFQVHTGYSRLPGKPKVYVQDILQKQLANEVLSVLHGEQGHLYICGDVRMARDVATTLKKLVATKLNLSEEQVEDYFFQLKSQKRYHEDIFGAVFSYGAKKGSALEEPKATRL

Cytochrome P450 1A2 = target: T2, Cytochrome P450 1A2 (Homo sapiens, UniProt P05177); test: Inhibition of human CYP1A2; type: ADME
T2 sequence (P05177 whole entry): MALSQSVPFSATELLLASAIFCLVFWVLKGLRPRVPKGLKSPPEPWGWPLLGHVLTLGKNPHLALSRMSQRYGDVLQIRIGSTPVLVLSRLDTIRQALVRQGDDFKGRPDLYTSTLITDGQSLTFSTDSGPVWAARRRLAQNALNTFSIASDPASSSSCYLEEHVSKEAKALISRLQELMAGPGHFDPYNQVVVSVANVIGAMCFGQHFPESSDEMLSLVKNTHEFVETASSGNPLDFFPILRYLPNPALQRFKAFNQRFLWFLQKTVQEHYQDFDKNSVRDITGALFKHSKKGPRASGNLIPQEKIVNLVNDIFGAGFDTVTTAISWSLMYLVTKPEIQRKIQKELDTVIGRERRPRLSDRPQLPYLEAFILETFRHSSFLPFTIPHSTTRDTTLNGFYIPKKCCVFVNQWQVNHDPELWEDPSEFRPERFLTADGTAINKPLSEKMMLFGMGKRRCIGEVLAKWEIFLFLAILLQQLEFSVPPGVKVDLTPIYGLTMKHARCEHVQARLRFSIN

Sequence of Nitric oxide synthase, inducible (Homo sapiens, UniProt P35228) (P35228 whole entry): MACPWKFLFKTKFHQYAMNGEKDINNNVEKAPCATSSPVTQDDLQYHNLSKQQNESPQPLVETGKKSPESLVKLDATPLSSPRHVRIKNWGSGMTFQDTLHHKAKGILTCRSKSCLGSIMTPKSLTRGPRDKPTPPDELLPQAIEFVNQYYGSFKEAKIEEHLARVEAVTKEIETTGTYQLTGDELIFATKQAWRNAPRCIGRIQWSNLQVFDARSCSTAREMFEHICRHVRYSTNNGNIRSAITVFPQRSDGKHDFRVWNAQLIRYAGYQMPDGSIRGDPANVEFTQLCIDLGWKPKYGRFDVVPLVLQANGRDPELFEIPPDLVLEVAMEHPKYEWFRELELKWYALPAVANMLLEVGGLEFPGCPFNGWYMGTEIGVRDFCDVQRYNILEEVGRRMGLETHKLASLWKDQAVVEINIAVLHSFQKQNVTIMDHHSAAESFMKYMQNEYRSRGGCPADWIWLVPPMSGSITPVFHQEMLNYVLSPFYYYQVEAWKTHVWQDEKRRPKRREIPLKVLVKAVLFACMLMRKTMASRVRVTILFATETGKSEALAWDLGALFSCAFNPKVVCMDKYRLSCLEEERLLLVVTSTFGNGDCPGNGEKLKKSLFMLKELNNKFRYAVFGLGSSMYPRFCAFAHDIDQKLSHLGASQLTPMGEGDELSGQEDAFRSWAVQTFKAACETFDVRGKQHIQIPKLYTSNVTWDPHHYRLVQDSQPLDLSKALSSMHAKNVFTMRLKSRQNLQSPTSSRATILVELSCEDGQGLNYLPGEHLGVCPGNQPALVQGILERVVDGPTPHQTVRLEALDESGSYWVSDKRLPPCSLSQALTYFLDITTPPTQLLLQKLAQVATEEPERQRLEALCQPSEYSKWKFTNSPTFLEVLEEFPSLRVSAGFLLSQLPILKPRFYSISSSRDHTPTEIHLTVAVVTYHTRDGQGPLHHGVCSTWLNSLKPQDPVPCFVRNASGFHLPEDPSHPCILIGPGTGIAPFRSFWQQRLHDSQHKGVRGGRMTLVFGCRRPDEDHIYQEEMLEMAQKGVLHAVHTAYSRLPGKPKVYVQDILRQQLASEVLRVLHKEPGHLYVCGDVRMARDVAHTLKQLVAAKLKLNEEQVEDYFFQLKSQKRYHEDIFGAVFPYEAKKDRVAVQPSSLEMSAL

| EC50 [1] | EC50 [2] | EC50 (Cytochrome P450 1A2) | SMILES |
| --- | --- | --- | --- |
| 88 nM | 440 nM | > 100 µM | CC(C)Cc1nc2nccnc2n1Cc1cc(=O)[nH]c2c(F)c(F)ccc12 |
| 91 nM | 430 nM | > 100 µM | O=c1cc(Cn2c(C3CCC3)nc3nccnc32)c2ccc(F)c(F)c2[nH]1 |

The remaining lines, values behind:

| SMILES | EC50 [1] | EC50 [2] | EC50 (Cytochrome P450 1A2) |
| --- | --- | --- | --- |
| CC(C)Cc1nc2ccccc2n1Cc1cc(=O)[nH]c2c(F)c(F)ccc12 | 380 nM | 3100 nM | – |
| O=c1cc(Cn2c(C3CCC3)nc3nccnc32)c2cccc(F)c2[nH]1 | 190 nM | 1300 nM | > 100 µM |
| O=c1cc(Cn2c(C3CC(F)(F)C3)nc3nccnc32)c2cccc(F)c2[nH]1 | 220 nM | 3300 nM | 35 µM |
